The target in data set [1] is T1, Amine oxidase [flavin-containing] B (Homo sapiens, UniProt P27338).
T1 sequence (P27338 whole entry): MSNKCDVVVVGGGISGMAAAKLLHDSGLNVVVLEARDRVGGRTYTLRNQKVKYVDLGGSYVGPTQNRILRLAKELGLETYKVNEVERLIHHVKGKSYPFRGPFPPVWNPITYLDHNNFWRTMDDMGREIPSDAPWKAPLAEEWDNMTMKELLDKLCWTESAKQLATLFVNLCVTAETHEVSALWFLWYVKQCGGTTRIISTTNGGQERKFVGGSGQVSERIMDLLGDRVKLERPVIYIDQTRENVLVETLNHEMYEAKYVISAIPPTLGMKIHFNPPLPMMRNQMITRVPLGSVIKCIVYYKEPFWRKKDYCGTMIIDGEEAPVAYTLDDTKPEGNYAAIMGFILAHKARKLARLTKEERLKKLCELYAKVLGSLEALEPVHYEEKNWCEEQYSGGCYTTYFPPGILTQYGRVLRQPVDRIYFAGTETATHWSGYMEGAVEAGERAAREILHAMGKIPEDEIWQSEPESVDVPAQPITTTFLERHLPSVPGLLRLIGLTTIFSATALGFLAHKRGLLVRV
Description: Reversible inhibition of human MAO-B assessed as residual enzyme activity at 4 fold IC50 incubated for 15 mins and measured before dialysis relative to control. The essentials: (§1)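 Dialysed (MWCO 12 000) at 4 °C for 24 h against 100 mM potassium phosphate pH 7.4, 5% sucrose, buffer changed twice. Dialysed and undialysed mixtures assayed together; residual activity from triplicates.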

Data set [2] can be described thus: Ex vivo inhibition of MAOA in CD1 mouse brain homogenates assessed as inhibition of 5-HT deamination by measuring 5-HIAA metabolite levels by using at 10 mg/kg, po administered via gavage for 7 days and measured 1 hr post last dose by HPLC analysis (reference value: 0.33 +/- 0.02 ug/g). The data set is classed as functional. Particulars: time 7 day.
Data set [3] can be described thus: Ex vivo inhibition of MAOA in CD1 mouse brain homogenates assessed as inhibition of 5-HT deamination by measuring 5-HIAA metabolite levels by using at 3 mg/kg, po administered via gavage for 7 days and measured 1 hr post last dose by HPLC analysis (reference value: 0.33 +/- 0.02 ug/g). The class given is functional. Particulars: time 7 day.
A short description of data set [4]: Cytotoxicity against human HepG2 cells assessed as cell viability at 30 uM incubated for 2 hrs by MTT assay relative to control. The class given is cell-based. Particulars: read-out: Activity. The essentials: (§2)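 HepG2 human hepatoma cells; viability read by MTT assay, with 0.1% DMSO as vehicle control. Viability given as % of control, mean ± SEM (n = 3); p < 0.05 taken as significant.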
In general terms: Tetrazolium dyes change colour on reduction, which living cells bring about.

Data set [5] can be described thus: Ex vivo inhibition of MAOA in CD1 mouse brain homogenates assessed as MAOA level at 10 mg/kg, po administered via gavage for 7 days and measured 1 hr post last dose by monoamine oxidase assay (reference value: 0.39 +/- 0.04 nmol/min/mg). The class given is functional. Particulars: time 7 day.
Data set [6] concerns the target T1, Amine oxidase [flavin-containing] B. In words: Reversible inhibition of human MAO-B assessed as residual enzyme activity at 4 fold IC50 incubated for 15 mins and measured 24 hrs post dialysis relative to control. Particulars: 24.25 h, time 1455 min. The essentials:
as §1

Data set [7] is described as follows: Ex vivo inhibition of MAOA in CD1 mouse brain homogenates assessed as 5-HT levels at 1 mg/kg, po administered via gavage for 7 days and measured 1 hr post last dose by ELISA kit method (reference value: 0.78 +/- 0.01 ug/g). The class given is functional. Particulars: time 7 day. (In general: In an ELISA, binding on a coated surface is turned into a signal by an enzyme label.)

Data set [8] is described as follows: Ex vivo inhibition of MAOA in CD1 mouse brain homogenates assessed as 5-HT levels at 10 mg/kg, po administered via gavage for 7 days and measured 1 hr post last dose by ELISA kit method (reference value: 0.78 +/- 0.01 ug/g). Particulars: time 7 day. The class given is functional.
The target of data set [9] is T2, Amine oxidase [flavin-containing] A (Homo sapiens, UniProt P21397).
T2 sequence (P21397 whole entry): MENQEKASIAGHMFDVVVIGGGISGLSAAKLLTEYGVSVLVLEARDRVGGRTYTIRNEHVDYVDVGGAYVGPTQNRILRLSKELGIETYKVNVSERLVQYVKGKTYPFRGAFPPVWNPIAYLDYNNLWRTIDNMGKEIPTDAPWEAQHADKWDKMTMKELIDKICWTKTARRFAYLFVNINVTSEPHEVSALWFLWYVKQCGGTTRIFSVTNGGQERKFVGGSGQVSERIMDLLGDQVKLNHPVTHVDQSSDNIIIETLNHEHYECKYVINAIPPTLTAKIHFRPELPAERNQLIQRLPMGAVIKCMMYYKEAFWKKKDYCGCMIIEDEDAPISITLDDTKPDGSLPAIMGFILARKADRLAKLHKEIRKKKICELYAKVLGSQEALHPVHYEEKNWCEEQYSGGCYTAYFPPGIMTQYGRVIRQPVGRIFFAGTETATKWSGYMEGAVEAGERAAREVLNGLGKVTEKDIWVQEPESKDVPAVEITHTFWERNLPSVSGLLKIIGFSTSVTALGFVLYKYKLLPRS
In words: Reversible inhibition of human MAO-A assessed as residual enzyme activity at 4 fold IC50 incubated for 15 mins and measured before dialysis by dialysis method relative to control. The procedure, abridged:
as §1

Data set [10] is described as follows: Ex vivo inhibition of MAOA in CD1 mouse brain homogenates assessed as inhibition of 5-HT deamination by measuring 5-HIAA metabolite levels by using at 1 mg/kg, po administered via gavage for 7 days and measured 1 hr post last dose by HPLC analysis (reference value: 0.33 +/- 0.02 ug/g). The class given is functional. Particulars: time 7 day.
Data set [11] can be described thus: Ex vivo inhibition of MAOA in CD1 mouse brain homogenates assessed as MAOA level at 1 mg/kg, po administered via gavage for 7 days and measured 1 hr post last dose by monoamine oxidase assay (reference value: 0.39 +/- 0.04 nmol/min/mg). The data set is classed as functional. Particulars: time 7 day.
Data set [12] is described as follows: Cytotoxicity against human HepG2 cells assessed as cell viability at 7.5 uM incubated for 2 hrs by MTT assay relative to control. The data set is classed as cell-based. Particulars: read-out: Activity. The procedure, abridged: as §2
Data set [13] addresses T2, Amine oxidase [flavin-containing] A. Description: Reversible inhibition of human MAO-A assessed as residual enzyme activity at 4 fold IC50 incubated for 15 mins and measured 24 hrs post dialysis by dialysis method relative to control. Particulars: 24.25 h, time 1455 min. The essentials: as §1
Data set [14] in a line: Ex vivo inhibition of MAOA in CD1 mouse brain homogenates assessed as MAOA level at 3 mg/kg, po administered via gavage for 7 days and measured 1 hr post last dose by monoamine oxidase assay (reference value: 0.39 +/- 0.04 nmol/min/mg). The class given is functional. Particulars: time 7 day.
The nature of data set [15]: Cytotoxicity against human HepG2 cells assessed as cell viability at 15 uM incubated for 2 hrs by MTT assay relative to control. The class given is cell-based. Particulars: read-out: Activity. The essentials:
as §2

The nature of data set [16]: Ex vivo inhibition of MAOA in CD1 mouse brain homogenates assessed as 5-HT levels at 3 mg/kg, po administered via gavage for 7 days and measured 1 hr post last dose by ELISA kit method (reference value: 0.78 +/- 0.01 ug/g). The data set is classed as functional. Particulars: time 7 day.
The nature of data set [17]: Ex vivo inhibition of MAOA in CD1 mouse brain homogenates assessed as dopamine levels at 30 mg/kg, po administered as single acute dose via gavage and measured after 1 hr by ELISA kit method (reference value: 7.08 +/- 0.58 ug/g). The data set is classed as functional.

For the molecule `O=C(NCCN1CCOCC1)c1ccc(Cl)cc1` [MOCLOBEMIDE], the Activity is 88% in data set [1]; 0.3 µg/g in data set [2]; 0.32 µg/g in data set [3]; 0.4 nmol/min/mg in [5]; 89.55% in [6]; 0.78 µg/g in [7]. Besides, the Activity in [8] turned out to be 0.82 µg/g; in data set [9], 36%; in data set [10], 0.33 µg/g; in data set [11], 0.41 nmol/min/mg; in data set [13] it was 93.77%; in [14] it was 0.41 nmol/min/mg. In addition, in data set [16], the Activity worked out at 0.79 µg/g. Also, the viability at 2 h, 30 µM in [4] is 86%. Besides, the viability at 2 h, 7.5 µM in data set [12] was 90.8%. For the same molecule, in data set [15], the viability at 2 h, 15 µM is 88.5%.

`COc1ccc(C2=NN(C(=O)Cn3c(=O)oc4ccc(C)cc43)C(c3cccc(OC)c3OC)C2)cc1` (stereo not drawn): the Activity was 74.19% in data set [1]; 0.29 µg/g in data set [2]; 0.3 µg/g in data set [3]; 0.27 nmol/min/mg in data set [5]; 94.16% in data set [6]; 0.8 µg/g in data set [7]. The Activity was found to be 7.13 µg/g in [17]; 0.99 µg/g in [8]; 22.16% in [9]; 0.32 µg/g in data set [10]; 0.39 nmol/min/mg in data set [11]; 92.55% in [13]. The values for the Activity in data set [14] and in [16] were 0.34 nmol/min/mg and 0.85 µg/g, respectively. The viability at 2 h, 30 µM in [4] is 84.9%. Further, the viability at 2 h, 7.5 µM in [12] amounted to 101%. In addition, the viability at 2 h, 15 µM in data set [15] came out at 99.6%.

These data come from ChEMBL document CHEMBL4706681, “New 2-Pyrazoline and Hydrazone Derivatives as Potent and Selective Monoamine Oxidase A Inhibitors” (J Med Chem, 2021).
